Screening results (PubChem BioAssay)
The sample as a whole holds a higher share of hits than the screen did.
CHOP inhibitor: blocks CHOP induction under ER stress. CHO-K1 CHOP-promoter luciferase, tunicamycin-induced, 15-18 h. inhibition, % at 10 µM. 220,000 compounds, 3.8% hits. AID 2732;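 active = compounds that reduced the stress-induced luciferase reporter signal by more than about 70% of percent inhibition, limit read from the data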
UPR XBP1 act: activators of adaptive arm of unfolded protein response (XBP1). 330,000 compounds, 0.33% hits. CHO-XBP1 luciferase reporter, IRE1-XBP1 UPR activation, luminescence; percent of tunicamycin response, DMSO as zero. activation, % at 20 µM. AID 463104;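 active = versus positive control, 20 µM dose yields 30% or more activation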
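Material: CHO-XBP1 cells stably carrying IRE1-XBP1-driven luciferase reporter | Medium: F12 with 10% serum | Compound dosing: 20 µM single concentration, DMSO 1% | Incubation: Overnight seeding at 37 °C, 6 h compound treatment at 37 °C | Detection: Steady-Glo luminescence read | Read-out basis: % activation of reporter signal versus tunicamycin and DMSO controls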
697 NFkB inh: lowers PMA/ionomycin-induced NF-kB signal in 697 B cells; 697 B-cell NF-kB luciferase reporter, 16 h; inhibition, % at 4 µM; 330,000 compounds, 0.33% hits; in the data active = inhibition above about 35%
Jurkat NFkB inh: inhibitors of the PMA/ionomycin-induced NF-kB reporter in Jurkat cells | PMA/ionomycin-induced NF-kB luciferase reporter, luminescence | inhibition, % at 4 µM | 330,000 compounds, 0.53% hits | AID 435003; in the data active = inhibition above about 50%
CHOP UPR activ: activators of apoptotic arm of unfolded protein response (CHOP) | CHO-CHOP luciferase reporter, UPR activation, luminescence; percent of tunicamycin response over DMSO baseline | AID 449763 | activation, % at 10 µM | 330,000 compounds, 0.34% hits;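 active = at 10 µM dose, activation of 40% or more, normalized to positive control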
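System: CHO CHOP reporter cells. Amount: 500 cells per well. Buffer or medium: F12 medium, 10% FBS. Compound dosing: one dose, 10 µM in 0.5% DMSO. Incubation: 6 h compound exposure at 37 °C after overnight seeding. Technique: Steady-Glo luciferase luminescence. Benchmarks: tunicamycin and DMSO controls.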
CHOP confirm: confirmation of CHOP induction inhibitors. 2,100 compounds, 45% hits. AID 504437. inhibition, % at 10 µM. CHO-CHOP promoter luciferase reporter, tunicamycin-induced, luminescence. shares compounds with CHOP inhibitor;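 active = mean of three repeat readings of reporter signal inhibition above a set limit, cut at about 70% in these data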
Of the large screens only hits and unclear results are named; the others gave an inactive call (follow-up assays come after a bar, where shown).

CCN(C[C@H]1N[C@@](C)(C(=O)OC)[C@H]2C(=O)N(Cc3ccccc3)C(=O)[C@@H]12)S(=O)(=O)c1ccccc1	none (no result: CHOP inhibitor)
O=C(CNC(=O)c1ccco1)N/N=C/c1cccs1	none
CC1CCN(S(=O)(=O)c2ccc(N=NC3=C(O)CC(C)(C)CC3=O)cc2)CC1	none
CCCCCCOC(=O)Nc1ccc(S(=O)(=O)Nc2cccc([N+](=O)[O-])c2)cc1	CHOP inhibitor 106.3 | CHOP confirm 109.9
COCCn1c(SCC(=O)Nc2ccc(C)cc2C)nc2c(oc3ccccc32)c1=O	CHOP inhibitor 101 | CHOP confirm inactive
C=C(C)COc1ccc(-c2[nH]ncc2-c2ccccc2OC)c(O)c1	CHOP inhibitor 106 | CHOP confirm inactive
O=C1Nc2ccc(Br)cc2/C1=C/C(=O)c1ccc2c(c1)OCO2	CHOP inhibitor 106.6 | CHOP confirm inactive
CC(=O)N1CCN(S(=O)(=O)c2cccc(C(=O)NNC(=O)COc3ccc(F)cc3)c2)CC1	none (no result: CHOP inhibitor)
O=P(CCCCCCCCCP(=O)(c1ccccc1)c1ccccc1)(c1ccccc1)c1ccccc1	CHOP inhibitor 99.5 | CHOP confirm inactive
COc1ccc(NC(=O)COc2cccc3c2CCNC3=O)cc1	none (no result: CHOP inhibitor)
COc1ccc(-c2cc(C(F)(F)F)nc(S(=O)(=O)CCCC(=O)Nc3cccnc3Cl)n2)cc1OC	CHOP inhibitor 100 (no result: UPR XBP1 act, 697 NFkB inh, Jurkat NFkB inh, CHOP UPR activ) | CHOP confirm inactive
O=C(Cn1ncc(Cl)c(Cl)c1=O)NCC1CCCCC1	CHOP inhibitor 108 (no result: UPR XBP1 act, 697 NFkB inh, Jurkat NFkB inh, CHOP UPR activ) | CHOP confirm inactive
COc1ccc(C(=O)N(Cc2ccco2)Cc2cccs2)c(O)c1	none
O=C(CCl)Nc1cccc(Oc2ccccc2)c1	CHOP inhibitor 107 | CHOP confirm inactive
CC1=C(C)CS(=O)N(S(=O)(=O)c2ccc(Cl)cc2)C1 (configuration not stated)	none (no result: CHOP inhibitor) | CHOP confirm inactive
C=CCn1c(CCNC(=O)c2ccc(Cl)c(Cl)c2)nnc1SCCOc1ccc(OC)cc1	CHOP inhibitor 97 | CHOP confirm 81
CN(C)S(=O)(=O)c1ccc(N2CCCC2)c(C(=O)Nc2ccc(C(N)=O)cc2)c1	none (no result: CHOP inhibitor)
O=C(O)c1ccc(COc2ccc3c4c(c(=O)oc3c2)CCC4)o1	none
CN(C)C(=O)COc1ccc(S(=O)(=O)c2ccc(OCC(=O)N(C)C)cc2)cc1	none (no result: CHOP inhibitor)
Cc1cc(-c2ccccc2)n(-c2cc(N/N=C/c3ccccc3O)ncn2)n1	CHOP inhibitor 102 (no result: UPR XBP1 act, 697 NFkB inh, Jurkat NFkB inh, CHOP UPR activ) | CHOP confirm inactive
Cc1cc(C)cc(OCc2ccc(C(=O)N3N=C(C(F)F)CC3(O)C(F)F)o2)c1 (configuration not stated)	CHOP inhibitor 102.1 | CHOP confirm inactive
Cc1ccc(C)c(NC(=S)NC(NC(=O)OCc2ccccc2)C(Cl)(Cl)Cl)c1 (configuration not stated)	CHOP inhibitor 91.8
Cc1ccc(C)c(OCc2ccc(C(=O)N3N=C(C(F)F)CC3(O)C(F)F)o2)c1 (configuration not stated)	CHOP inhibitor 108.2 | CHOP confirm 119.7
O=C(CCCOc1ccc(Br)cc1)Nc1nnc(C2CC2)s1	none (no result: CHOP inhibitor)
O=C(COC(=O)c1ccccc1O)Nc1ccc2ccccc2c1	none (no result: CHOP inhibitor)
Cc1cc(C(=O)OCC(=O)Nc2ccccc2C#N)c(C)o1	none (no result: CHOP inhibitor)
Cc1ccc(C)c(N2CCN(C(=O)C(Cc3ccccc3)n3cccc3)CC2)c1 (configuration not stated)	none
O=c1c2ccccc2c(C=Nc2cccc(O)c2)c(O)n1-c1ccc2c(c1)OCO2	CHOP inhibitor 107 | CHOP confirm inactive
O=[N+]([O-])c1ccc(O)c(/C=N/Nc2ccccc2Cl)c1	CHOP inhibitor 96 | CHOP confirm 125
OC(COCC(F)(F)C(F)(F)C(F)(F)C(F)F)Cn1c2ccccc2c2ccccc21 (configuration not stated)	CHOP inhibitor 107.7 | CHOP confirm 109.6
O=C(CN1C(=O)S/C(=C\c2ccc(Cl)cc2)C1=O)NNC(=O)c1ccccc1O	CHOP inhibitor 106 (no result: UPR XBP1 act, 697 NFkB inh, Jurkat NFkB inh, CHOP UPR activ) | CHOP confirm inactive
COc1ccccc1NC(=O)c1c(Nc2ccccc2C)sc(C(=O)Nc2cccc(Cl)c2)c1N	CHOP inhibitor 100 | CHOP confirm 131
